The values below come from ChEMBL document CHEMBL3994654, “Discovery of phenyl acetamides as potent and selective GPR119 agonists” (Bioorg Med Chem Lett, 2017).

The structures appear in SMILES notation. ≈ marks a conversion by molar mass, not a printed value. A value given as a limit tells only on which side of the number the result lay.

The target in series [1] is T1, Glucose-dependent insulinotropic receptor (Homo sapiens, UniProt Q8TDV5).
T1 sequence (Q8TDV5 whole entry): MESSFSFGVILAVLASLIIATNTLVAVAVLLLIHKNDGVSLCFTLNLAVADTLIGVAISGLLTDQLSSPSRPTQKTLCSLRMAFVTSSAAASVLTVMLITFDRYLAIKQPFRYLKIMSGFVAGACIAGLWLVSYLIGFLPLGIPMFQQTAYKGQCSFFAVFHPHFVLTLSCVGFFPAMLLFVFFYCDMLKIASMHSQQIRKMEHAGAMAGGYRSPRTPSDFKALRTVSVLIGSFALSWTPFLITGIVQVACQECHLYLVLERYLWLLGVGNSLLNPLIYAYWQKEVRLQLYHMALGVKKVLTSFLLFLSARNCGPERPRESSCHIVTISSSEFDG
The series is described as follows: Agonist activity at human GPR119 expressed in HEK293 cells assessed as increase in intracellular cAMP level after 60 mins by HTRF assay. The format is functional, cell-based. In a few lines:
(§1)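 cAMP stimulation is also given as % control at the top concentration, relative to an internal agonist control set at 100% cAMP stimulation. EC50 values are means of at least 2 independent experiments, except for two compounds.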

Series [2] deals with T2, Voltage-gated inwardly rectifying potassium channel KCNH2 (Homo sapiens, UniProt Q12809).
T2 sequence (Q12809 whole entry): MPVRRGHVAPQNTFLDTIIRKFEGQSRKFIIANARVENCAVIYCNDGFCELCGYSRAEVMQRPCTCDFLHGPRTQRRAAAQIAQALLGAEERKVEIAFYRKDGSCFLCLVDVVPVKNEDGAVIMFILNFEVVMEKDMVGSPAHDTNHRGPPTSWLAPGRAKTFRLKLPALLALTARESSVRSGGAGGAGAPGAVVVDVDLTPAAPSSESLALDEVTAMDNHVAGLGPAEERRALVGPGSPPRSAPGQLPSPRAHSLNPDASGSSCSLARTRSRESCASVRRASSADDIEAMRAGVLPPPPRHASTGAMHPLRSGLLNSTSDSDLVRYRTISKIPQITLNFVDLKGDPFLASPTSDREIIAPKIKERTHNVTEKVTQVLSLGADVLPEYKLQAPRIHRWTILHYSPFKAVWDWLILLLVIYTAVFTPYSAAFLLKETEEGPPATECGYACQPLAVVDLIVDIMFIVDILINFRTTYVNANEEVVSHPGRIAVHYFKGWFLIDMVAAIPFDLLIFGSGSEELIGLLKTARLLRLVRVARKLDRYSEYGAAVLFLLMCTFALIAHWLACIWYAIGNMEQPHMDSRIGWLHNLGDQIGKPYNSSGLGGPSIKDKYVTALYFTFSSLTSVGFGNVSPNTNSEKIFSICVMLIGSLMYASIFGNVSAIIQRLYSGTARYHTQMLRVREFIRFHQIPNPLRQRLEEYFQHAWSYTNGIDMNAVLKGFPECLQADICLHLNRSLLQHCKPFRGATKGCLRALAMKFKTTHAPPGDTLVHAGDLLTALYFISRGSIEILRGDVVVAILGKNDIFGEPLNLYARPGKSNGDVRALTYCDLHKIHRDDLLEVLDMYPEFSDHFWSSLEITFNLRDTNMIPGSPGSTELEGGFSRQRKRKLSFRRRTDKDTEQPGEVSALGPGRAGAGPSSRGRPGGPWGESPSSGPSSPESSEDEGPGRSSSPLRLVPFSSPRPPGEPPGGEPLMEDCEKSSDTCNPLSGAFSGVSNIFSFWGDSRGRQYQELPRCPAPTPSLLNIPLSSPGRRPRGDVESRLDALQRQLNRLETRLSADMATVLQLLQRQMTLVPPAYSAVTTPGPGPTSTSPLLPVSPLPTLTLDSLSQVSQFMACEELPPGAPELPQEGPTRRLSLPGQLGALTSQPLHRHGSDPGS
For series [3], the target named is T3, Glucose-dependent insulinotropic receptor (Homo sapiens) (UniProt Q8TDV5).
T3 sequence (whole entry): T1 sequence (Q8TDV5 whole entry)
The experiment in a line: Agonist activity at human GPR119 expressed in HEK293 cells assessed as increase in intracellular cAMP level after 60 mins by HTRF assay relative to control. Type of series: functional, cell-based. The gist of the method: (§2)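 EC50 values are means of at least 2 independent experiments, with a few single determinations. Maximal response is reported as the percentage of cAMP stimulation at the maximal dose tested, normalised to an internal agonist control set as 100%.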
For orientation: cAMP levels reflect the balance of adenylyl cyclase and phosphodiesterase activity.

Series [4] deals with T4, Glucose-dependent insulinotropic receptor (Mus musculus, UniProt Q7TQP3).
T4 sequence (Q7TQP3 whole entry): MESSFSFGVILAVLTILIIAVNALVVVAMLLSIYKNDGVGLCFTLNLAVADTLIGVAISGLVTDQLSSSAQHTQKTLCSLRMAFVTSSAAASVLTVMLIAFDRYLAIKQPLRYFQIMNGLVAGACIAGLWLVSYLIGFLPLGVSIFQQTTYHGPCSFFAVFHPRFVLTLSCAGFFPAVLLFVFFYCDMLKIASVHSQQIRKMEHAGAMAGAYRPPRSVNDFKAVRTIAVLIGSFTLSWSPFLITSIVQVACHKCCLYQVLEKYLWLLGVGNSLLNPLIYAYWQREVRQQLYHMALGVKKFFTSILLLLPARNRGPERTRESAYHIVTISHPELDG
The experiment in a line: Agonist activity at mouse GPR119 expressed in CHO cells co-expressing Galpha15 assessed as increase in intracellular cAMP level after 60 mins by HTRF assay. Type of series: functional, cell-based. In a few lines:
as §1

Series [5] is described as follows: Half life in Wistar Han rat at 0.5 mg/kg, iv by LC-MS/MS analysis. The conditions noted are these: in vivo. Type of series: ADME, organism-based.
Series [6] can be described thus: Kinetic solubility in fasted state simulated intestinal fluid at pH 6.5. Type of series: physicochemical. The conditions noted are these: read-out: Kinetic_solubility.
Series [7] has as its target T5, Glucose-dependent insulinotropic receptor (Mus musculus) (UniProt Q7TQP3).
T5 sequence (whole entry): T4 sequence (Q7TQP3 whole entry)
The series is described as follows: Agonist activity at mouse GPR119 expressed in CHO cells co-expressing Galpha15 assessed as increase in intracellular cAMP level after 60 mins by HTRF assay relative to control. Type of series: functional, cell-based. In a few lines: as §2

Series [8] concerns the target T2, Voltage-gated inwardly rectifying potassium channel KCNH2. The experiment in a line: Inhibition of human ERG by PatchXpress method.

For `O=C(Cc1ccc(OCC[C@@H]2C[C@@H]2C2CCN(c3ncc(Cl)cn3)CC2)cc1F)N1CCC1`, the EC50 amounted to 0.2 nM in series [1] and 0.4 nM in series [4]. Moreover, the IC50 in series [2] came out at 3300 nM. The Activity came to 106% in series [3] and 146% in series [7]. The same compound gave a half-life in series [5] of 6.9 h. For the same compound, the solubility kinetic in series [6] was 137 µM (≈ 64.8 µg/mL).
`COCc1cnc(N2CCC([C@H]3C[C@H]3CCOc3ccc(CC(=O)N4CCC4)c(F)c3)CC2)nc1`: the EC50 in series [1] turned out to be 0.7 nM; in series [4], 1.6 nM. The IC50 in series [2] turned out to be 19000 nM. Further, the values for the Activity in series [3] and in series [7] were 82% and 90%, respectively. The same compound gave a half-life in series [5] of 1.9 h. Further, the solubility kinetic in series [6] is 152 µM (≈ 73.4 µg/mL).
On to `O=C(Cc1ccc(OCC[C@@H]2C[C@@H]2C2CCN(c3ncc(Cl)cn3)CC2)nc1)N1CCC1`, for which the figures for the EC50 in series [1] and in series [4] were 9.4 nM and 5.1 nM, respectively. The IC50 in series [2] turned out to be 2100 nM. Moreover, the Activity stood at 112% in series [3] and 133% in series [7]. In series [6], the solubility kinetic is 83 µM (≈ 37.8 µg/mL).
Turning to `CC(C)c1noc(N2CCC([C@H]3C[C@H]3CCOc3ccc(CC(=O)N4CCC4)c(F)c3)CC2)n1`, the figures for the EC50 in series [1] and in series [4] were 2 nM and 6.7 nM, respectively. Also, inhibition in series [2] was half-maximal at 7000 nM (IC50). The figures for the Activity in series [3] and in series [7] were 78% and 102%, respectively. Besides, the half-life in series [5] is 1.8 h. Moreover, in series [6], the solubility kinetic was 126 µM (≈ 59.3 µg/mL).
On to `O=C(Cc1ccc(OCC[C@@H]2C[C@@H]2C2CCN(c3ncc(Cl)cn3)CC2)cc1F)N1CC(O)C1`, for which the figures for the EC50 in series [1] and in series [4] were 0.8 nM and 6.7 nM, respectively. Besides, the Activity amounted to 89% in series [3] and 110% in series [7]. In series [5], this compound had a half-life of 3.5 h. In series [6], the solubility kinetic is 144 µM (≈ 70.4 µg/mL).
Consider `O=C(Cc1ccc(OCC[C@@H]2C[C@@H]2C2CCN(c3ncc(Cl)cn3)CC2)cc1)N1CCC1`, for which the EC50 was 0.8 nM in series [1] and 0.5 nM in series [4]. Further, inhibition in series [2] was half-maximal at 7400 nM (IC50). Besides, the Activity in series [3] amounted to 82%; in series [7], 93%. In series [5], the half-life is 4.7 h. In series [6], the solubility kinetic is 97 µM (≈ 44.1 µg/mL).
Turning to `O=C(Cc1ccc(OCC[C@@H]2C[C@@H]2C2CCN(c3ncc(Cl)cn3)CC2)c(F)c1)N1CCC1`, the values for the EC50 in series [1] and in series [4] were 2.2 nM and 1.6 nM, respectively. Moreover, the results for the Activity in series [3] and in series [7] were 106% and 91%, respectively. Moreover, the solubility kinetic in series [6] is 65 µM (≈ 30.7 µg/mL).
For `CCc1cnc(N2CCC([C@H]3C[C@H]3CCOc3ccc(CC(=O)N4CCC4)c(F)c3)CC2)nc1`, the figures for the EC50 in series [1] and in series [4] were 0.4 nM and 0.84 nM, respectively. For the same compound, the IC50 in series [2] amounted to 3200 nM. Besides, the Activity in series [3] turned out to be 103%; in series [7] it was 111%. Moreover, the solubility kinetic in series [6] is 140 µM (≈ 65.3 µg/mL).
Consider `O=C(Cc1ccc(OCC[C@@H]2C[C@@H]2C2CCN(c3ncc(Cl)cn3)CC2)cc1F)N1CCCCC1`, for which the EC50 in series [1] turned out to be 1.5 nM; in series [4], 2.2 nM. In series [2], this compound came in with a half-inhibitory concentration (IC50) of 3300 nM. In addition, the Activity in series [3] was determined as 116%; in series [7], 92%. Besides, in series [6], the solubility kinetic was 124 µM (≈ 62.1 µg/mL).
In the case of `NC(=O)Cc1ccc(OCC[C@@H]2C[C@@H]2C2CCN(c3ncc(Cl)cn3)CC2)cc1`, the EC50 in series [1] amounted to 67 nM; in series [4] it was 16 nM. Besides, the figures for the Activity in series [3] and in series [7] were 85% and 68%, respectively.
Take `CC1(OC(=O)N2CCC([C@H]3C[C@H]3CCOc3ccc(CC(=O)N4CCC4)c(F)c3)CC2)CC1`: the figures for the EC50 in series [1] and in series [4] were 3.3 nM and 6.6 nM, respectively. For the same compound, the IC50 in series [2] stood at 23000 nM; in series [8], 8600 nM. Also, the results for the Activity in series [3] and in series [7] were 127% and 115%, respectively. The same compound showed a half-life in series [5] of 1.6 h. In addition, the solubility kinetic in series [6] was 138 µM (≈ 63.3 µg/mL).
On to `O=C(Cc1ccc(OCC[C@@H]2C[C@@H]2C2CCN(c3ncc(Cl)cn3)CC2)cc1)NC1CC1`, for which the figures for the EC50 in series [1] and in series [4] were 1.8 nM and 1.5 nM, respectively. The compound further gave an IC50 in series [2] of over 60000 nM. For the same compound, the Activity in series [3] came out at 104%; in series [7], 91%. In addition, the solubility kinetic in series [6] is 22 µM (≈ 10 µg/mL).

As a reminder, the EC50 is the concentration needed to bring the measured effect to its halfway point. The IC50 is the midpoint of a concentration-inhibition curve. The low end stands for inhibition by little substance, the high end for a need for much substance. What is called half-life is how long it takes for the measured level to halve. High values mean slow loss, low ones fast loss.
